High-throughput results from PubChem.
MrgX1 ag – agonists of human MrgX1 receptor. Q96LB2. MrgX1-HEK293 cells, Fluo-4 calcium fluorescence, agonist mode; stronger effect = higher value. B-score at 10 µM. 310,000 compounds, 0.44% hits. AID 588627;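 active means calcium response B-score plate-corrected fluorescence ratio at least 3 library SD, with starting fluorescence B-score inside 5 SD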
Target sequence (Q96LB2 whole entry, looked up): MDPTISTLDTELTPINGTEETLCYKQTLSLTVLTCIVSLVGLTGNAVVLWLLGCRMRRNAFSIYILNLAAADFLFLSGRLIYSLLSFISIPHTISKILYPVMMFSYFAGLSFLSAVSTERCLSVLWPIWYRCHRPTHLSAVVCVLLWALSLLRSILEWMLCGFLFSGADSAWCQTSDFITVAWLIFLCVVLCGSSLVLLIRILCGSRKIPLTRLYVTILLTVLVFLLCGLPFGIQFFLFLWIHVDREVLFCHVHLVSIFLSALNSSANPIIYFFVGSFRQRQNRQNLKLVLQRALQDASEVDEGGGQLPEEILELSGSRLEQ
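Test system: Stable human MrgX1 HEK293 cell line | Schedule: Overnight plating before 1 h dye loading | Read-out basis: Baseline-normalised fluorescence change ratio, B-scored | Detection: Kinetic calcium dye fluorescence, Fluo-4 NW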
RGS4 inh – inhibitors of human RGS4 | P49798 | HEK293 M3R/RGS4 inducible, Fluo-4 calcium flux; stronger effect = higher value; triggered by carbachol at its EC20 | B-score at 10 µM | 310,000 compounds, 0.45% hits | AID 463165;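 active means B-score, a plate-corrected calcium signal, over three deviations above library mean, with baseline fluorescence within five deviations of library mean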;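 further: RGS4 expression induced by doxycycline in cells with stable M3 receptor; B-score is computed from the integrated fluorescence ratio over baseline after carbachol; higher B-score means a larger calcium signal and so more RGS4 inhibition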
Target sequence (P49798 whole entry, looked up): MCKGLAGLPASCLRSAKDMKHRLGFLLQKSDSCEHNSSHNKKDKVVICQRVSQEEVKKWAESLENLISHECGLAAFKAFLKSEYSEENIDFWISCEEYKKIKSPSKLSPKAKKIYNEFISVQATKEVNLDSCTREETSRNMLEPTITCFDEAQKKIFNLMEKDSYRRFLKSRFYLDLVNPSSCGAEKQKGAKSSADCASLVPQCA
MrgX1 allo act – human MrgX1 positive allosteric modulation, primary screen. MrgX1-HEK293, Fluo-4 calcium flux, FDSS; stronger effect = higher value. B-score at 10 µM. 310,000 compounds, 0.63% hits;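 active means plate-corrected calcium response at least 3 library SD above typical, normal starting fluorescence, not activating the receptor alone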;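 further: compound read alongside a low EC10 to EC30 dose of BAM8-22 agonist; peak minus trough fluorescence over baseline measured at the second addition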
MrgX1 antagonist – antagonists of human MrgX1 receptor | AID 588676 | 310,000 compounds, 1.3% hits | Q96LB2 | B-score at 10 µM | MRGX1-HEK293 calcium flux, Fluo-4, BAM8-22 antagonism; stronger effect = lower value;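 active means calcium-response B-score plate-corrected more than 3 library SD below zero, starting fluorescence within 5 deviations, no agonist response on first addition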;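 further: peak minus trough fluorescence over baseline after final BAM8-22 challenge near maximal dose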
RGS4 act – potentiators or activators of RGS4; B-score at 10 µM; HEK293 M3R/inducible RGS4, carbachol calcium flux Fluo4; stronger effect = lower value; 310,000 compounds, 0.92% hits; AID 463111;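 active means B-score of the integrated calcium signal more than 4 SD below the library mean, with starting fluorescence not abnormally high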;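 further: negative B-score means reduced calcium response which marks RGS4 activation or potentiation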
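Also added: carbachol at ECmax as muscarinic agonist stimulus; Assay system: HEK293 cells with stable M3R and inducible RGS4; Timing: overnight RGS4 induction, 30 min dye load 37 °C, 20 min compound RT; Measured by: Fluo4-AM (2 µM) calcium-flux fluorescence, kinetic read.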
KCC2 mod – modulates chloride dependent transport by human KCC2. B-score of Tl+ flux slope (higher = more flux/activation; lower = inhibition) at 10 µM. KCC2 cells, thallium flux FluoZin-2 fluorescence. 190,000 compounds, 2.2% hits. Q9H2X9;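 active means thallium flux slope and its plate-corrected score both differing from the plate sample mean at a set confidence after two filtering rounds, in either direction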;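 further: slope of fluorescence scaled to starting intensity during 10 to 20 s after thallium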
* marks the source's active call; other numbers are inactive results; i = inactive; . = no result given. An excerpt weighted towards active compounds, which were near 4.7% of everything screened.

SMILES	MrgX1 ag	RGS4 inh	MrgX1 allo act	MrgX1 antagonist	RGS4 act	KCC2 mod
CCN(C(=O)COC(=O)CSc1ccc(C)c(C)c1)C1CCS(=O)(=O)C1 (centres undefined)	i	i	i	i	i	.
Cc1c(/C=N/NC(=O)c2ccc(Br)o2)cnn1C	i	i	i	i	i	0.233
C=CCNC(=S)Nc1nc2c(cc1C(=O)OCC)CCCC2	i	i	i	i	i	63.1*
O=C(O)C1CCN(c2c([N+](=O)[O-])cc(C(F)(F)F)cc2[N+](=O)[O-])CC1	i	i	i	i	i	.
COc1ccc(CCNC(=O)c2cccc(NS(=O)(=O)c3ccccc3F)c2)cc1OC	i	i	i	i	i	.
O=C(CCC1CCCC1)NCc1cccs1	i	i	i	i	i	0.59
O=C(c1ccc(COc2ccccc2Br)cc1)N1CCCCC1	i	i	i	i	i	-1.42
Cc1c(C(=O)NCC2CCCO2)oc2ccc(S(=O)(=O)N3CC(C)CC(C)C3)cc12 (centres undefined)	i	i	i	i	i	-2.55
CC(=O)c1cccc(NC(=O)CN(C)Cc2ccc(OC(F)F)cc2)c1	i	i	i	i	i	-0.39
CC1=CC=CC2=NC(=O)CC(C)(C(=O)N(CC(=O)NC3CCCC3)c3ccc(F)cc3)N12 (centres undefined)	i	i	i	i	i	.
COCCN=c1scc(-c2cccs2)n1/N=C(\C)c1ccco1	i	i	14.8*	i	i	0.117
CC12COC3(C(=O)Nc4ccc([N+](=O)[O-])cc4)CC1CCC32C (centres undefined)	i	i	8.37*	i	i	-0.142
Cc1ccc(C(=O)CN(CCC(=O)O)S(=O)(=O)c2ccc([N+](=O)[O-])cc2)cc1	i	.	i	i	.	.
CS(=O)(=O)N(CC(=O)O)c1cc(C(F)(F)F)ccc1Cl	i	.	i	i	.	.
CC(=O)/C(=N/Nc1ccc(Br)cc1)N1CCCc2ccccc21	i	i	i	i	-7.73*	-1.53
CCc1nc2ccccc2c(=O)n1NC(=O)c1c(O)c2ccccc2n(CC)c1=O	i	i	12.1*	i	i	.
Cc1cccc(-n2c(N)c(-c3nc4ccccc4n3C)c3nc4ccccc4nc32)c1	i	i	i	i	-7.46*	0.159
Cc1ccnc(NC(=O)c2cccc(S(=O)(=O)N3CCCc4ccccc43)c2)c1	i	i	i	i	i	.
COc1ccccc1CC(=O)N1CCN(S(=O)(=O)c2ccccc2)CC1	i	i	i	i	i	.
COC(=O)C1=NN(C(=O)c2ccccc2)C(O)(c2ccc([N+](=O)[O-])cc2)C1 (centres undefined)	53.7*	i	i	i	i	.
Cc1ccc(C(=O)O/N=C2\CC3CCC2(C)C3(C)C)cc1 (centres undefined)	i	i	6.59*	i	i	.
CC(=O)Nc1ccc(NC(=O)CN2CCN(c3ccccn3)CC2)cc1	i	i	i	i	i	.
CCN(CC(=O)Nc1ccccc1C(F)(F)F)C(=O)c1cc(S(=O)(=O)N2CCCCCC2)ccc1OC	i	i	i	i	i	.
N#CC1=C(N)OC2=C(CC/C2=C\c2ccccc2)C1c1ccccc1 (centres undefined)	140*	i	i	i	i	.
O=C1C=CC(=O)N1CCNc1ncc(C(F)(F)F)cc1Cl	.	i	.	.	-7.94*	-0.763
SMILES	MrgX1 ag	RGS4 inh	MrgX1 allo act	MrgX1 antagonist	RGS4 act	KCC2 mod
COc1ccc(/C=C/C(=O)c2cc(Cl)cc(Cl)c2O)c(OC)c1	i	i	i	i	i	0.109
COC(=O)c1cccc(NC(=O)NC(=O)c2ccccc2Cl)c1	i	i	i	i	i	0.209
Cc1ccc(S(=O)(=O)NCC(=O)N/N=C/c2ccccc2O)cc1	i	i	i	-5.36*	i	0.694
CCN(CC)c1ccc(C=C2C(=O)OC(C)(C(C)(C)C)OC2=O)cc1 (centres undefined)	56*	i	i	i	i	.
Cc1ccccc1C(=O)NC(=S)NCCc1ccccc1	i	i	i	i	i	8.3*
CC(C)C(O)(C#CCN1CCCC1)c1ccccc1 (centres undefined)	i	i	i	i	-7.45*	0.737
COc1ccc(/C=C/C(=O)OCC(=O)Nc2ccc(Cl)c(S(=O)(=O)N(C)C)c2)cc1OC	i	i	i	i	-9.44*	-1.91
N#CC1=C(N)OC2=C(CC/C2=C\c2ccccc2Cl)C1c1ccccc1Cl (centres undefined)	i	i	i	-11.7*	i	0.605
COc1cccc(N(CC(=O)NCc2ccco2)C(=O)CCC(=O)Nc2nccs2)c1	i	i	i	i	i	-0.994
COc1ccc(N2C(=O)[C@@H]3[C@H](C2=O)[C@H]2c4ccccc4C=CN2[C@@H]3C(=O)Nc2ccccc2)cc1	i	.	i	-7.13*	.	0.825
O=C1COc2ccc(NC(=O)c3ccccc3C(=O)O)cc2N1	i	i	i	i	i	.
CSc1nnc(C)c(=O)n1COC(=O)c1cc(Cl)ccc1[N+](=O)[O-]	i	i	i	i	i	0.306
Cc1ccc(CCNC(=O)C2CCC(CNc3c(N4CCC(C)CC4)c(=O)c3=O)CC2)cc1 (centres undefined)	i	i	i	i	i	1.03
CCc1nnc(NC(=O)c2cccc(S(=O)(=O)N3CC(c4ccccc4)CC3=O)c2)s1 (centres undefined)	i	i	i	i	i	-4.41
N#CCc1nc(C(c2ccccc2)c2ccccc2)no1	i	i	i	i	i	.
COc1ccc(C(=O)/C(C#N)=N/Nc2ccc([N+](=O)[O-])cc2)cc1	i	i	i	i	i	-3.6*
CC(C)N(C(=O)COC(=O)c1cccc(N(C)C)c1)c1ccccc1	i	i	i	i	i	.
COc1ccc(OC)c(NC(=O)c2c(NC(=O)CCC(=O)O)sc3c2CCCCC3)c1	i	i	6.97*	i	i	0.182
CCN(CC)C(=O)c1cc(-c2ccc3c(c2)OCO3)on1	i	i	i	i	i	.
C/C(N)=C(/C#N)C(=O)CSc1nc2cc(Cl)ccc2c(=O)n1-c1ccc(C)cc1	i	i	i	i	i	8.69*
